Jurkat NFkB inh – lowers PMA/ionomycin-induced NF-kB signal in Jurkat cells | PMA/ionomycin-induced NF-kB luciferase reporter, luminescence | inhibition, % at 4 µM | 330,000 compounds, 0.53% hits; in the data active = inhibition above about 50%
CRFBP-R2 block – blocks CRF-induced signaling of the CRF-BP/CRF-R2 complex; inhibition, % at 11.8 µM; 350,000 compounds, 0.59% hits; HEK293 CRF-R2/CRF-BP, CRF-induced calcium fluorescence;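 active = inhibition of the ligand-induced calcium signal above about 50% at the single tested concentration, limit read from the data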
CHOP UPR activ – activators of apoptotic arm of unfolded protein response (CHOP); CHO-CHOP luciferase reporter, UPR activation, luminescence; percent of tunicamycin response over DMSO baseline; activation, % at 10 µM; AID 449763; 330,000 compounds, 0.34% hits;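 active = at 10 µM dose, activation of 40% or more, normalized to positive control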
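Test system: CHO-CHOP cells, stable luciferase reporter of PERK-eIF2a-CHOP signalling | Quantity: 500 CHO-CHOP cells per well | Buffer or medium: F12 plus 10% serum | Compound dosing: 10 µM single point, 0.5% DMSO | Schedule: 6 h compound treatment, 37 °C | Signal: Luciferase luminescence | Control set: Tunicamycin high control, DMSO low control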
697 NFkB inh – inhibitors of the PMA/ionomycin-induced NF-kB reporter in 697 B cells | 697 B-cell NF-kB luciferase reporter, 16 h | inhibition, % at 4 µM | 330,000 compounds, 0.33% hits; in the data active = inhibition above about 35%
XBP1 UPR activ – adaptive UPR (XBP1) activation; CHO-XBP1 luciferase reporter, IRE1-XBP1 UPR activation, luminescence; percent of tunicamycin response, DMSO as zero; activation, % at 20 µM; 330,000 compounds, 0.33% hits;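 active = versus positive control, 20 µM dose yields 30% or more activation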
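incubation = overnight seeding at 37 °C, 6 h compound treatment at 37 °C | assay system = CHO-XBP1 cells stably carrying IRE1-XBP1-driven luciferase reporter | input = 1000 cells per well | detection = luciferase luminescence | dosing = single point, 20 µM final compound, 1% DMSO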
Hits are given with their value; - = inactive; . = no result given. Rows were chosen to be rich in hits. Some 1.8% of all compounds tested hit in one or more screens of this group.

SMILES	Jurkat NFkB inh	CRFBP-R2 block	CHOP UPR activ	697 NFkB inh	XBP1 UPR activ
COc1ccc(S(=O)(=O)N2CCCCCC2)cc1C(=O)NCCc1ccccc1	-	112.1	-	-	-
Cc1ccc(OCCOC(=O)Cn2nc(C)c([N+](=O)[O-])c2C)cc1	-	54	-	-	-
O=C1/C(=C/c2cccs2)Cc2ccccc21	-	-	-	-	-
CCn1c(SCc2ccccc2Cl)nc2nc3c(cc2c1=O)CCCC3	.	-	.	.	.
CCn1nc([N+](=O)[O-])c(C(C#N)c2nc3cc(C(F)(F)F)ccc3s2)c(Cl)c1=O (centres undefined)	-	68.2	-	-	-
COCCCN1C(=O)C(CC(=O)NC2CCCCC2)CC(C(=O)N2CCOCC2)=C1C (centres undefined)	.	-	.	.	.
CC1CCC2=NN(C(=O)c3ccco3)C(O)(C(F)(F)F)C2C1 (centres undefined)	-	67	-	-	-
O=C(N/N=C\c1ccc(Cl)s1)C1COc2ccccc2O1 (centres undefined)	-	-	-	-	-
Cc1nnc(NC(=O)CSc2nnc(Cc3ccccc3)n2-c2ccccc2)s1	-	80.7	-	-	-
COc1cccc(/C(C)=N/NS(=O)(=O)c2ccc(Cl)cc2)c1	-	54.1	-	-	-
C/C=C/C1=CC(=O)C[C@H](c2ccc(Cl)cc2)C1	-	-	-	-	-
O=C(Nc1ccccc1Oc1cccnc1)C1CCCN(Cc2ccccc2O)C1 (centres undefined)	-	99	-	-	-
CCOC(=O)c1cc(C)sc1NC(=O)CCC(=O)O	-	59	-	-	-
N#C/C(N=Nc1ccccc1O)=N\Nc1ccccc1O	-	97.0	-	-	-
Cc1ccc(-n2[nH]c(C)c(/C=N/Nc3ccc([N+](=O)[O-])cc3[N+](=O)[O-])c2=O)cc1	-	112.4	-	-	-
CSc1ccc(/C=C(/NC(=O)c2ccc(C)cc2)C(=O)Nc2cccc(F)c2)cc1	-	136.9	-	-	-
Clc1ccccc1NN(Cc1ccncc1)c1ccccc1Cl	.	53	.	.	.
CCCCNC(=O)c1cc2c(=O)n(CC)c3ccccc3c2s1	-	-	-	-	-
COC(=O)C1=CN(Cc2ccc(OC)cc2)C=C(C(=O)OC)C1c1cccs1	-	110.8	-	-	-
O=C(Cc1cccc(NC(=O)C2CCCN(C(=O)C3CCC3)C2)c1)Nc1cccc(C(=O)N2CCOCC2)c1 (centres undefined)	.	-	.	.	.
O=C(Nc1nc(-c2ccccc2)cs1)c1ccc2c(c1)S(=O)(=O)c1ccccc1C2=O	-	86	-	-	-
CCCNC(=O)c1ccc(COc2ccc(CCC)cc2OC)o1	-	-	-	-	-
O=C(NNC(=O)c1cc(Br)c(Br)s1)c1csc(N2CCOCC2)n1	-	-	-	-	-
Cc1ccc(-n2nnnc2SCC(=O)Nc2cccnc2Cl)cc1	-	53	-	-	-
CCCNC(=O)c1ccc(CN2CCc3ccccc3C2)cc1	-	84.8	-	-	-
SMILES	Jurkat NFkB inh	CRFBP-R2 block	CHOP UPR activ	697 NFkB inh	XBP1 UPR activ
Cc1ccnc(NC(=O)CNC(=O)c2cccs2)c1	-	-	-	-	-
C=C(C(=O)Oc1ccccc1C(C)(C)C)c1ccccc1	-	.	193.2	-	-
N=C1/C(=C/c2cccs2)C(=O)N=C2SN=C(SCc3ccccc3)N12	-	101.8	-	-	-
CCCCN(C(=O)CSCC(=O)Nc1ccc(OC)cc1)c1c(N)n(CC(C)C)c(=O)[nH]c1=O	.	-	.	.	.
CCOC(=O)c1c(C)[nH]c(C)c1C(=O)COC(=O)/C=C/c1ccc(Cl)cc1	-	129	-	-	-
COc1cc2c(cc1NC(=O)COC(=O)CNC(=O)c1ccccc1)oc1ccccc12	-	76	-	-	-
CCOc1c(C)cnc2c1c(=O)n(CC(=O)NCC1CCCO1)c(=O)n2C (centres undefined)	-	-	-	-	-
CCC(C)NC(=O)CN1C(=O)CSc2ccc(S(=O)(=O)N3CCCC3)cc21 (centres undefined)	-	-	-	-	-
O=C(CCCN1C(=O)/C(=C/c2cccs2)SC1=S)NNC(=O)c1ccncc1	-	-	-	-	-
CC(=O)c1cccc(NS(=O)(=O)c2ccc(-c3cnc(C4CC4)o3)cc2)c1	-	-	-	-	-
C=CCOC(=O)C(C#N)c1nc2ccccc2nc1N1CCN(c2ccccc2OCC)CC1 (centres undefined)	-	53	-	-	-
CC(NC(=O)COC(=O)C12CC3CC(CC(Br)(C3)C1)C2)c1ccccc1 (centres undefined)	-	61.8	-	-	-
C#CCNC(=O)C1=C[C@H](c2ccc3c(c2)OCO3)[C@@H](CCCO)[C@H](OCC)O1	-	81.3	-	-	-
COc1cc(OC)c2c(-c3cccc(-c4ccc(OC(F)(F)F)cc4)c3)cc(=O)oc2c1	.	-	-	-	-
N#C/C(=C\c1ccc(N2CCOCC2)o1)c1ccccc1	-	-	-	-	-
O=C(CSc1nnc2scc(-c3ccccc3)n12)N1CCN(Cc2ccccc2)CC1	-	-	-	-	-
Cc1cccc(CSc2ccc3nnc(-c4cccs4)n3n2)c1	-	63	-	-	-
Cn1c(SCC(=O)NC2CCS(=O)(=O)C2)nc2ccccc21 (centres undefined)	-	-	-	-	-
Cc1c(C(=O)NCC2CCCO2)sc2nc(-c3ccc(F)cc3)cn12 (centres undefined)	-	56	-	-	-
N#CC(C#N)=C(Nc1ccc(F)cc1)SCc1cccc(F)c1	-	94.4	-	-	-
O=C(OCCN1C(=O)c2ccccc2C1=O)c1cccc(OC(F)F)c1	-	100	-	-	-
O=C(CC1C(=O)NCCN1C(=S)Nc1ccccc1)Nc1ccc2c(c1)OCCO2 (centres undefined)	-	-	-	-	-
Cc1ccc(C(CC(=O)NCc2ccco2)c2ccc(OC(C)C)cc2)cc1 (centres undefined)	-	51	-	-	-
O=C(COC(=O)C1CCN(S(=O)(=O)c2ccc3c(c2)OCCO3)CC1)NC1CCS(=O)(=O)C1 (centres undefined)	-	115	-	-	-
Cc1ccc2nc(-c3cccc(N)c3)oc2c1	-	-	-	-	-
SMILES	Jurkat NFkB inh	CRFBP-R2 block	CHOP UPR activ	697 NFkB inh	XBP1 UPR activ
O=C(Nc1ccc(Oc2ccccc2)nc1)C1CCN(Cc2ccco2)CC1	-	-	-	-	-
O=C(CN1CCN(c2cccc(Cl)c2)CC1)NC1CCCc2ccccc21 (centres undefined)	-	-	-	-	-
Cc1noc(C)c1COC(=O)Cc1ccc(Cl)c(Cl)c1	-	62	-	-	-
O=c1cc(C(O)C[N+](=O)[O-])occ1OCc1ccccc1 (centres undefined)	-	-	-	-	-
O=C(NC1CCCCC1)c1ccc([N+](=O)[O-])o1	-	-	-	-	-
Cc1ccc(N2NC(=O)/C(=C/c3ccc(-c4ccc(Cl)c(C(=O)O)c4)o3)C2=O)cc1	-	-	-	-	-
COc1ccc(C(=O)OCC(=O)N(C)C2CCS(=O)(=O)C2)cc1S(=O)(=O)N(C)Cc1ccccc1 (centres undefined)	-	109.4	-	-	-
CCN(Cc1cnn(C)c1)C(=O)c1ccc2nc(Cc3cccc(Cl)c3)oc2c1	-	-	-	-	-
CCOc1ccc(-c2nc(N)ncc2Oc2cccc(OC)c2)c(O)c1	-	53.7	-	-	-
COc1ccc(-c2c[n+]3c4n2CCCCC4=C(c2ccccc2)C3)cc1	-	52	-	-	-
CCN1CCN(c2cc(C)c3cc(NC(=O)CCC(=O)Nc4ccc(OC)c(OC)c4)ccc3n2)CC1	-	-	-	-	-

Screens deposited in PubChem BioAssay by Sanford-Burnham Center for Chemical Genomics.
